In ChEMBL document CHEMBL1126160, “Synthesis and structure-activity relationships of 7-diazabicycloalkylquinolones, including danofloxacin, a new quinolone antibacterial agent for veterinary medicine” (J Med Chem, 1992):
In brackets after ≈: the same amount, converted by molar mass.

How the values were obtained:
Pasteurella multocida [1] = assay: In vivo protective dose was evaluated Pasteurella multocida (59A006) in mouse(sc); assay type: functional; details: read-out: PD50
How it was run: (§1)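 Female CF-1 mice (15 g), groups of 10, challenged ip with 0.5 mL bacterial suspension (P. multocida 59A006 or E. coli 51A266 at 3.0 × 10^8 cfu/mL; S. choleraesuis 58B010 at 8.5 × 10^2 cfu/mL). Drug given sc or po at 30 min, 4 h and 24 h after challenge; survival recorded at 96 h; PD50 by probit analysis.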

[2] = test system: Actinobacillus pleuropneumoniae; assay: In vitro antibacterial activity against anaerobically grown Actinobacillus pleuropneumoniae ([…]); assay type: functional
How it was run: (§2)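 Agar dilution MICs. Anaerobic strains were tested on tryptose agar with 5% bovine blood and incubated 48 h at 39 °C in an anaerobe chamber under N2/CO2/H2 (80:10:10).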

Escherichia coli [3] = assay: Escherichia coli DNA cleavage endpoint value which is the minimum amount required (in micro g/mL) to induce detectable cleavage of supercoiled pBR322 substrate to linear form (gyrase); assay type: functional; details: read-out: MIC
How it was run: (§3)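 DNA gyrase A and B subunits were purified from E. coli overproducers. About 2 units of holoenzyme were incubated with pBR322 in Tris-HCl pH 7.5 containing MgCl2, spermidine, DTT, 0.2 mM ATP, BSA and tRNA. Drug was added as 2-fold serial dilutions, and reactions ran for 60 min at 25 °C. Reactions were stopped with SDS and proteinase K, then run on agarose and stained with ethidium. The endpoint was the lowest concentration giving detectable linear DNA.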

[4] = In vitro antibacterial activity against Aerobically grown Pasteurella haemolytica (59B018); assay type: functional; details: Mannheimia haemolytica
How it was run: (§4)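 Agar dilution MICs. Aerobic strains were tested on brain heart infusion agar and incubated aerobically at 37 °C for 18–20 h.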

Pasteurella multocida [5] = assay: In vitro antibacterial activity against aerobically grown Pasteurella multocida (59A006); assay type: functional; how it was run: as §4
[6] = In vitro evaluation for antibacterial activity against anaerobically grown Treponema hyodysenteriae (94A007); assay type: functional; details: Brachyspira hyodysenteriae
Mannheimia haemolytica [7] = assay: Compound was evaluated for minimum against Pasteurella haemolytica intramuscular dose administration; assay type: functional; details: im, read-out: MED
How it was run: (§5)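 Calf and swine respiratory disease models. Calves received acetic acid intratracheally on the day before and on day 0, then an endotracheal challenge with P. haemolytica B280PA, about 5 × 10^8 cfu/mL. They were dosed im with a 2.5% or 5% solution in sterile water on days 0 and 1 (SID × 2). Pigs weighing 8.5–12.5 kg were challenged intranasally with A. pleuropneumoniae B316HM, 10^9 cfu/mL. They were dosed once within 1 h, either im (1% or 2.5% solution) or by gavage (0.5% solution). MED was the lowest dose giving significant reduction of lung pathology.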

Staphylococcus aureus [8] = assay: In vitro antibacterial activity against aerobically grown Staphylococcus aureus (54B004); assay type: functional; how it was run: as §4
Salmonella enterica [9] = assay: In vitro antibacterial activity against aerobically grown Salmonella choleraesuis (58B015); assay type: functional
Escherichia coli [10] = assay: In vivo protective dose was evaluated against Escherichia coli (51A266) in mouse(sc); assay type: functional; details: read-out: PD50; how it was run: as §1
Trueperella pyogenes = assay: In vitro antibacterial activity against anaerobically grown Actinomyces pyogenes (14D002); assay type: functional; how it was run: as §2
[11] = test system: Actinobacillus pleuropneumoniae; assay: Compound was evaluated for minimum effective dose against Actinobacillus pleuropneumonia peroral dose administration; assay type: functional; details: po, read-out: MED; how it was run: as §5
[12] = test system: Actinobacillus pleuropneumoniae; assay: Compound was evaluated for minimum against Actinobacillus pleuropneumoniae intramuscular dose administration; details: im, read-out: MED
Clostridium perfringens = assay: microbe, parasite or virus in culture; assay type: functional
Pasteurella multocida [13] = assay: In vivo protective dose was evaluated Pasteurella multocida (59A006) in mouse(po); assay type: functional; details: read-out: PD50; how it was run: as §1
[14] = test system: Bordetella bronchiseptica; assay: In vitro antibacterial activity against aerobically grown Bordetella bronchiseptica (73A009); assay type: functional; how it was run: as §4
Phocaeicola vulgatus = assay: In vitro antibacterial activity against anaerobically grown Bacteroides vulgatus (78D029); assay type: functional; how it was run: as §2
Escherichia coli [15] = assay: In vitro antibacterial activity against aerobically grown Escherichia coli (51A538); assay type: functional; how it was run: as §4
Escherichia coli [16] = assay: The Escherichia coli DNA cleavage endpoint value which is the minimum amount of compound required (micro g/mL) to induce detectable cleavage of supercoiled pBR322 substrate to the linear form (gyrase); assay type: functional; how it was run: as §3
Staphylococcus aureus [17] = assay: In vitro antibacterial activity against Aerobically grown Staphylococcus aureus (54B004); assay type: functional; how it was run: as §4
Pasteurella multocida [18] = assay: In vitro antibacterial activity against Aerobically grown Pasteurella multocida (59A006); assay type: functional; how it was run: as §4
[19] = test system: Bordetella bronchiseptica; assay: In vitro antibacterial activity against Aerobically grown Bordetella bronchiseptica (73A009); assay type: functional; how it was run: as §4
Salmonella enterica [20] = assay: In vitro antibacterial activity against Aerobically grown Salmonella choleraesuis (58B015); assay type: functional
Escherichia coli [21] = assay: In vitro antibacterial activity against Aerobically grown Escherichia coli (51A538); assay type: functional; how it was run: as §4
[22] = compound was evaluated for aqueous solubility at pH 7.2; assay type: physicochemical; details: buffer
How it was run: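 Excess solid (~5 mg) shaken in 3 mL 0.05 M phosphate buffer pH 7.2 at 23 ± 1 °C in duplicate vials up to 3 days, pH readjusted to 7.2 after each sampling; filtered (0.45 nylon) samples analysed by HPLC.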

[23] = test system: Actinobacillus pleuropneumoniae; assay: Compound was evaluated for minimum effective dose against Actinobacillus pleuropneumonia, peroral dose administration; assay type: functional; details: po, read-out: MED
How it was run: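 Cross-bred swine, 8.5–12.5 kg; intranasal challenge with A. pleuropneumoniae strain B316HM, grown overnight on enriched BHI agar at 37 °C in 5–10% CO2 and standardized by OD to 10^9 cfu/mL, three 1-mL increments per nostril. Single treatment (SID × 1): im 1% or 2.5% solution in sterile water into ham within 1 h of challenge, or oral gavage of 0.5% solution in sterile water.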

[24] = test system: Actinobacillus pleuropneumoniae; assay: Compound was evaluated for minimum effective dose against Actinobacillus pleuropneumonia, intramuscular dose administration; details: im, read-out: MED
Pasteurella multocida [25] = assay: In vivo protective dose was evaluated against Pasteurella multocida (59A006) in mouse(sc); assay type: functional; details: read-out: PD50; how it was run: as §1
Pasteurella multocida [26] = assay: In vivo protective dose was evaluated against Pasteurella multocida (59A006) in mouse(po); assay type: functional; details: read-out: PD50; how it was run: as §1
Mannheimia haemolytica [27] = assay: Compound was evaluated for minimum effective dose against Pasteurella haemolytica, intramuscular dose administration; assay type: functional; details: im, read-out: MED
How it was run: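 Calves acid-treated intratracheally with 0.6 mL 8% acetic acid at 24 h and 4 h before endotracheal challenge with 50 mL P. haemolytica B280PA (~5 × 10^8 cfu/mL). im dosing of 2.5% or 5% solution in sterile water, day 0 and day 1 (SID × 2). Clinical signs and temperature recorded days 0–5; lungs scored and cultured. MED = lowest dose giving significant (65%) reduction of lung pathology.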

Escherichia coli [28] = assay: In vivo protective dose was evaluated against Escherichia coli (51A266) in mouse(po); assay type: functional; details: read-out: PD50; how it was run: as §1
Mannheimia haemolytica [29] = assay: Dose was evaluated for minimum effective dose Pasteurella haemolytica, intramuscular dose administration; assay type: functional; details: im, read-out: MED; how it was run: as §5
[30] = test system: Actinobacillus pleuropneumoniae; assay: Compound was evaluated for minimum effective dose Actinobacillus pleuropneumonia, peroral dose administration; assay type: functional; details: po, read-out: MED; how it was run: as §5
[31] = test system: Actinobacillus pleuropneumoniae; assay: Dose was evaluated for minimum effective dose actinobacillus pleuropneumonia, intramuscular dose administration; details: im, read-out: MED
Salmonella enterica [32] = assay: In vivo protective dose was evaluated against Salmonella choleraesuis (58B010) in mouse(po); assay type: functional; details: read-out: PD50; how it was run: as §1

Row | SMILES | MIC [2] [µg/mL] | minimum concentration inducing gyrase-mediated DNA cleavage (Escherichia coli [3]) [µg/mL] | MIC [4] [µg/mL] | MIC (Pasteurella multocida [5]) [µg/mL] | MIC [6] [µg/mL] | MIC (Staphylococcus aureus [8]) [µg/mL] | MIC (Salmonella enterica [9]) [µg/mL] | ED50 (Escherichia coli [10]) [mg/kg] | MIC (Trueperella pyogenes) [µg/mL] | MIC (Clostridium perfringens) [µg/mL] | MIC [14] [µg/mL] | MIC (Phocaeicola vulgatus) [µg/mL] | MIC (Escherichia coli [15]) [µg/mL] | ED50 (Pasteurella multocida [26]) [mg/kg] | ED50 (Escherichia coli [28]) [mg/kg] | further results
1 | CCn1cc(C(=O)O)c(=O)c2cc(F)c(N3C[C@H]4CC[C@@H](C3)N4C)cc21 | 0.78 (≈ 2.17 µM) | 3.12 | 0.39 (≈ 1.09 µM) | 0.2 (≈ 0.556 µM) | 3.13 (≈ 8.71 µM) | 0.2 (≈ 0.556 µM) | 0.78 (≈ 2.17 µM) | 2.23 | > 3.13 | 0.39 (≈ 1.09 µM) | > 1.56 | > 3.13 | 0.78 (≈ 2.17 µM) | – | – | ED50 (Pasteurella multocida [1]): 1.31 mg/kg; minimal effective dose (Mannheimia haemolytica [7]): 1.2 mg/kg; minimal effective dose [11]: 5 mg/kg; minimal effective dose [12]: 0.6 mg/kg; ED50 (Pasteurella multocida [13]): 2.21 mg/kg
2 | CN1C[C@@H]2C[C@H]1CN2c1c(F)cc2c(=O)c(C(=O)O)cn(C3CC3)c2c1Cl | < 0.05 | – | – | < 0.05 | 6.25 (≈ 16 µM) | 0.1 (≈ 0.255 µM) | < 0.05 | – | 0.39 (≈ 0.995 µM) | 0.2 (≈ 0.51 µM) | 0.39 (≈ 0.995 µM) | 0.78 (≈ 1.99 µM) | < 0.05 | – | – | MIC (Escherichia coli [16]): 0.19 µg/mL (≈ 0.485 µM)
3 | CN1C[C@@H]2C[C@H]1CN2c1c(F)cc2c(=O)c(C(=O)O)cn(-c3ccc(F)cc3)c2c1Cl | 0.78 (≈ 1.75 µM) | 1.56 | 0.78 (≈ 1.75 µM) | – | > 3.13 | – | – | – | > 3.13 | 0.78 (≈ 1.75 µM) | – | > 3.13 | – | – | – | MIC (Staphylococcus aureus [17]): 0.78 µg/mL (≈ 1.75 µM); MIC (Pasteurella multocida [18]): 0.05 µg/mL (≈ 0.112 µM); MIC [19]: > 1.56 µg/mL; MIC (Salmonella enterica [20]): 1.56 µg/mL (≈ 3.5 µM); MIC (Escherichia coli [21]): 0.78 µg/mL (≈ 1.75 µM)
4 | CCn1cc(C(=O)O)c(=O)c2cc(F)c(N3CCN4CCC3CC4)cc21 [BINFLOXACIN] | 0.05 (≈ 0.139 µM) | 1.56 | 0.1 (≈ 0.278 µM) | 0.05 (≈ 0.139 µM) | 1.56 (≈ 4.34 µM) | 0.39 (≈ 1.09 µM) | 0.2 (≈ 0.556 µM) | 1.1 | 3.13 (≈ 8.71 µM) | 0.1 (≈ 0.278 µM) | 1.56 (≈ 4.34 µM) | > 3.13 | 0.2 (≈ 0.556 µM) | 1.9 | 10.2 | solubility [22]: 49 µg/mL (≈ 136 µM); minimal effective dose [23]: 2.5 mg/kg; minimal effective dose [24]: 0.3 mg/kg; ED50 (Pasteurella multocida [25]): 0.63 mg/kg; minimal effective dose (Mannheimia haemolytica [27]): 0.3 mg/kg
5 | CN1C[C@@H]2C[C@H]1CN2c1cc2c(cc1F)c(=O)c(C(=O)O)cn2C1CC1 [DANOFLOXACIN] | 0.05 (≈ 0.14 µM) | 0.78 | 0.05 (≈ 0.14 µM) | 0.01 (≈ 0.028 µM) | 0.39 (≈ 1.09 µM) | 0.39 (≈ 1.09 µM) | 0.05 (≈ 0.14 µM) | – | > 3.13 | 0.2 (≈ 0.56 µM) | 0.78 (≈ 2.18 µM) | 3.13 (≈ 8.76 µM) | 0.05 (≈ 0.14 µM) | 0.31 | 0.4 | minimal effective dose (Mannheimia haemolytica [29]): 0.15 mg/kg; minimal effective dose [30]: 0.6 mg/kg; minimal effective dose [31]: 0.15 mg/kg; ED50 (Salmonella enterica [32]): 1.12 mg/kg
